Data from ChEMBL document CHEMBL1156744, “Anti-tumoral activity of imidazoquines, a new class of antimalarials derived from primaquine” (Bioorg Med Chem Lett, 2009).

What was measured:
Format in all cases: functional, cell-based
MCF7 = assay: Antitumor activity against human MCF7 cells after 48 hours hrs by SRB assay; conditions: MCF7, 48 h
Procedure, shortened: (§1)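 Seeded cells were exposed to each compound across a broad concentration range for 48 h. Growth was read by sulforhodamine B staining, compared against untreated control. Values are mean ± SEM, n = 3–6.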

HT-29 = assay: Antitumor activity against human HT-29 cells after 48 hours hrs by SRB assay; conditions: HT-29, 48 h; procedure, shortened: as §1
Caco-2 = assay: Antitumor activity against human Caco-2 cells after 48 hours hrs by SRB assay; conditions: Caco-2, 48 h; procedure, shortened: as §1

Q: Which IC50 (MCF7) does the source give for `COc1cc(NC(C)CCCNC(C)=O)c2ncccc2c1` (stereo unspecified) here?
A: 57.3 µM

Q: What about the IC50 (HT-29) of the same compound?
A: > 100 µM

Q: And the IC50 (Caco-2)?
A: 46 µM

Q: What does the source list for `COc1cc(N)c2ncccc2c1`?
A: IC50 (MCF7): 86.5 µM; IC50 (HT-29): > 100 µM; IC50 (Caco-2): > 100 µM

Q: How did the IC50 (MCF7) turn out when `COc1cc(NC(C)CCCN2C(=O)[C@H](C)NC2(C)C)c2ncccc2c1` (stereo partly specified) was run?
A: 42.3 µM

Q: And the IC50 (HT-29)?
A: > 100 µM

Q: What about the IC50 (Caco-2) of the same compound?
A: 71 µM

Q: How did the IC50 (MCF7) turn out when `COc1cc(NC(C)CCCN2C(=O)CN(C(=O)[C@H](C)N)C2(C)C)c2ncccc2c1` (stereo partly specified) was run?
A: 20 µM

Q: What about the IC50 (HT-29) of the same compound?
A: 46.3 µM

Q: What about the IC50 (Caco-2) of the same compound?
A: > 100 µM

Q: For `COc1cc(NC(C)CCCNC(=O)CNC(=O)[C@H](C)N)c2ncccc2c1` (stereo partly specified), which IC50 (MCF7) is on record?
A: 21.3 µM

Q: And the IC50 (HT-29)?
A: 92.3 µM

Q: And the IC50 (Caco-2)?
A: > 100 µM

Q: `COc1cc(NC(C)CCCNC(=O)C2CCCN2C(=O)[C@@H](C)N)c2ncccc2c1` (stereo partly specified) was tested. Which IC50 (MCF7) did it give?
A: 15 µM

Q: What about the IC50 (HT-29) of the same compound?
A: > 100 µM

Q: And the IC50 (Caco-2)?
A: 64 µM

Q: How did the IC50 (MCF7) turn out when `COc1cc(NC(C)CCCNC(=O)CN2C(=O)[C@H](C)NC23CCCCC3)c2ncccc2c1` (stereo partly specified) was run?
A: 27 µM

Q: And the IC50 (HT-29)?
A: > 100 µM

Q: What about the IC50 (Caco-2) of the same compound?
A: 74.7 µM

Q: How did the IC50 (MCF7) turn out when `COc1cc(NC(C)CCCNC(=O)CN2C(=O)[C@H](C)NC2(C)C)c2ncccc2c1` (stereo partly specified) was run?
A: 38.3 µM

Q: And the IC50 (HT-29)?
A: > 100 µM

Q: And the IC50 (Caco-2)?
A: 58 µM

Q: Which results are given for `FC(F)(F)c1ccc2c(Cl)ccnc2c1`?
A: IC50 (MCF7): 63 µM; IC50 (HT-29): > 100 µM; IC50 (Caco-2): 52.3 µM

Q: With `COc1cc(NC(C)CCCN2C(=O)CN(C(C)=O)C2(C)C)c2ncccc2c1` (stereo unspecified) as the compound, how does the IC50 (MCF7) read?
A: > 100 µM

Q: What about the IC50 (HT-29) of the same compound?
A: > 100 µM

Q: What about the IC50 (Caco-2) of the same compound?
A: 60 µM

Q: Which results are given for `O=C(O)c1cc2ccccc2nc1Cl`?
A: IC50 (MCF7): > 100 µM; IC50 (HT-29): > 100 µM; IC50 (Caco-2): 81 µM

Q: `COc1cc(NC(C)CCCN)c2ncccc2c1` (stereo unspecified) [PRIMAQUINE] was tested. Which IC50 (MCF7) did it give?
A: 6.9 µM

Q: What about the IC50 (HT-29) of the same compound?
A: 69.7 µM

Q: What about the IC50 (Caco-2) of the same compound?
A: 48 µM
